ChEMBL document CHEMBL3351230, “Synthesis of 2-anilinopyridine dimers as microtubule targeting and apoptosis inducing agents” (Bioorg Med Chem, 2014)
Active and inactive are the calls of the source. The calls are words filed in the database; no cut-off is given here.

Legend:
DU-145 [1] = assay: Cell cycle arrest in human DU145 cells assessed as cells accumulation at SubG1 phase at 2 uM after 48 hrs by propidium iodide staining-based flow cytometric analysis (reference value: 3.52%); format: functional
DU-145 [2] = assay: Cell cycle arrest in human DU145 cells assessed as cells accumulation at G0/G1 phase at 2 uM after 48 hrs by propidium iodide staining-based flow cytometric analysis (reference value: 84.75%); format: functional
DU-145 [3] = assay: Cell cycle arrest in human DU145 cells assessed as cells accumulation at S phase at 2 uM after 48 hrs by propidium iodide staining-based flow cytometric analysis (reference value: 4.18%); format: functional
DU-145 [4] = assay: Cell cycle arrest in human DU145 cells assessed as cells accumulation at G2/M phase at 2 uM after 48 hrs by propidium iodide staining-based flow cytometric analysis (reference value: 6.81%); format: functional
Tubulin = assay: Inhibition of tubulin polymerization (unknown origin) after 1 hr by fluorescence analysis; format: protein-complex assay, Homo sapiens
Outline: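 Fluorescence-reporter tubulin polymerization kit. Tubulin (3 mg/mL) in PEM buffer with 1 mM GTP, with or without compound (3 µM, or 2.5–15 µM for IC50). Fluorescence (ex 360 / em 420 nm) was followed for 1 h at 37 °C. IC50 is the concentration giving 50% inhibition of assembly versus control. Data are mean ± SD of two experiments in triplicate, with E7010 as positive control.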

Tubulin (Homo sapiens) = Tubulin (Homo sapiens) (UniProt P68371+Q9H4B7+P0DPH7+P68366+Q13509+Q71U36+P04350+Q3ZCM7+P07437+P68363+Q9BQE3+Q6PEY2+Q13885+Q9BVA1+Q9BUF5); assay: Displacement of colchicine from tubulin (unknown origin) at 5 to 25 uM after 60 mins by competitive binding assay; format: protein-complex assay
Outline: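 Compound (5, 10, 15, 20, 25 µM) was co-incubated with 4 µM colchicine and 3 µM tubulin in 30 mM Tris buffer for 60 min at 37 °C. Tubulin–colchicine fluorescence was read at ex 350 / em 435 nm. Buffer blank was subtracted and values were normalized to DMSO control (F/F0). Nocodazole or E7010 served as positive control and taxol as negative control.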

DU-145 [5] = assay: Induction of apoptosis in human DU145 cells assessed as necrotic cells at 2 uM after 48 hrs by annexin V-FITC/propidium iodide staining-based flow cytometric analysis (reference value: 0.22%); format: functional
DU-145 [6] = assay: Induction of apoptosis in human DU145 cells assessed as late apoptotic cells at 2 uM after 48 hrs by annexin V-FITC/propidium iodide staining-based flow cytometric analysis (reference value: 1.96%); format: functional
DU-145 [7] = assay: Induction of apoptosis in human DU145 cells assessed as viable cells at 2 uM after 48 hrs by annexin V-FITC/propidium iodide staining-based flow cytometric analysis (reference value: 97.12%); format: functional; details: DU-145, 48 h, read-out: Activity
DU-145 [8] = assay: Induction of apoptosis in human DU145 cells assessed as early apoptotic cells at 2 uM after 48 hrs by annexin V-FITC/propidium iodide staining-based flow cytometric analysis (reference value: 0.71%); format: functional
DU-145 [9] = assay: Induction of apoptosis in human DU145 cells assessed as mitochondrial membrane potential drop measured as necrotic cells at 2 uM after 48 hrs using JC-1 staining-based flow cytometry (reference value: 0%); format: functional
DU-145 [10] = assay: Induction of apoptosis in human DU145 cells assessed as mitochondrial membrane potential drop measured as late apoptotic cells at 2 uM after 48 hrs using JC-1 staining-based flow cytometry (reference value: 90.9%); format: functional
DU-145 [11] = assay: Induction of apoptosis in human DU145 cells assessed as mitochondrial membrane potential drop measured as viable cells at 2 uM after 48 hrs using JC-1 staining-based flow cytometry (reference value: 0%); format: functional
DU-145 [12] = assay: Induction of apoptosis in human DU145 cells assessed as mitochondrial membrane potential drop measured as early apoptotic cells at 2 uM after 48 hrs using JC-1 staining-based flow cytometry (reference value: 9.1%); format: functional
A549 = assay: Antiproliferative activity against human A549 cells assessed as growth inhibition after 48 hrs by SRB assay; details: A549, 48 h
MCF7 = assay: Antiproliferative activity against human MCF7 cells assessed as growth inhibition after 48 hrs by SRB assay; details: MCF7, 48 h
DU-145 [13] = assay: Antiproliferative activity against human DU145 cells assessed as growth inhibition after 48 hrs by SRB assay; details: DU-145, 48 h

SMILES: COc1ccc(S(=O)(=O)Nc2cccnc2Nc2ccc(O)cc2)cc1 [ABT-751]
- Activity (DU-145 [1]): 4.11%
- Activity (DU-145 [2]): 54.38%
- Activity (DU-145 [3]): 2.94%
- Activity (DU-145 [4]): 36.52%
- IC50 (Tubulin): 2.4 µM
- inhibition (Tubulin (Homo sapiens)): Active
- Activity (DU-145 [5]): 1.01%
- Activity (DU-145 [6]): 17.72%
- viability at 2 µM (DU-145 [7]): 77.3%
- Activity (DU-145 [8]): 3.93%
- Activity (DU-145 [9]): 0%
- Activity (DU-145 [10]): 81.9%
- Activity (DU-145 [11]): 0%
- Activity (DU-145 [12]): 18.1%
- GI50 (A549): 1.31 µM
- GI50 (MCF7): 1.25 µM
- GI50 (DU-145 [13]): 1.81 µM

SMILES: COc1cc(Nc2ncccc2C(=O)Nc2cccnc2Nc2ccc(Cl)cc2)cc(OC)c1OC
- GI50 (A549): > 100 µM
- GI50 (MCF7): > 100 µM
- GI50 (DU-145 [13]): 10.5 µM

SMILES: COc1ccc(Nc2ncccc2NC(=O)c2cccnc2Nc2cc(OC)c(OC)c(OC)c2)cc1
- GI50 (A549): > 100 µM
- GI50 (MCF7): > 100 µM
- GI50 (DU-145 [13]): > 100 µM

SMILES: COc1ccc(Nc2ncccc2NC(=O)c2cccnc2Nc2ccc(F)cc2)cc1
- GI50 (A549): 4.1 µM
- GI50 (MCF7): > 100 µM
- GI50 (DU-145 [13]): 6.6 µM

SMILES: O=C(Nc1cccnc1Nc1ccc(F)cc1)c1cccnc1Nc1ccc(F)cc1
- GI50 (A549): 15.2 µM
- GI50 (MCF7): 16 µM
- GI50 (DU-145 [13]): 8.4 µM

SMILES: COc1ccc(Nc2ncccc2C(=O)Nc2cccnc2Nc2ccccc2)cc1
- GI50 (A549): > 100 µM
- GI50 (MCF7): > 100 µM
- GI50 (DU-145 [13]): 8.1 µM

SMILES: COc1ccc(Nc2ncccc2C(=O)Nc2cccnc2Nc2ccc(Cl)cc2)cc1
- GI50 (A549): > 100 µM
- GI50 (MCF7): 28.8 µM
- GI50 (DU-145 [13]): 16.6 µM

SMILES: COc1cc(Nc2ncccc2C(=O)Nc2cccnc2Nc2ccccc2)cc(OC)c1OC
- GI50 (A549): 6 µM
- GI50 (MCF7): > 100 µM
- GI50 (DU-145 [13]): > 100 µM
